Measurements published in ChEMBL document CHEMBL1122366, “Potential antiatherosclerotic agents. 3. Substituted benzoic and non benzoic acid analogues of cetaben” (1983).
“And” between values parts separate entries of the source, which are not always exact repeats. Equal values may be shown once. One block for each compound: values may come before it.

Columns and labels:
Rattus norvegicus [1] = assay: In vivo sterol lowering activity at dose of 0.10 % of the diet; type: functional
Summary of the method: (§1)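 Normal rats were dosed in the diet. Serum sterol and triglyceride levels were measured and expressed as the mean percent of control values. Significance versus control was reported at p < 0.05, 0.01 and 0.001.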

Rattus norvegicus [2] = assay: In vivo triglyceride lowering activity dosed at 0.10 % of the diet.; type: functional; summary of the method: as §1
[3] = target: T1, Sterol O-acyltransferase 1 (Rattus norvegicus) (UniProt O70536); assay: In vitro inhibition of acyl coenzyme A:cholesterol acyltransferase; parameters: concentration or dose not given beside the values; settings: concentration not given here
T1 sequence (whole entry): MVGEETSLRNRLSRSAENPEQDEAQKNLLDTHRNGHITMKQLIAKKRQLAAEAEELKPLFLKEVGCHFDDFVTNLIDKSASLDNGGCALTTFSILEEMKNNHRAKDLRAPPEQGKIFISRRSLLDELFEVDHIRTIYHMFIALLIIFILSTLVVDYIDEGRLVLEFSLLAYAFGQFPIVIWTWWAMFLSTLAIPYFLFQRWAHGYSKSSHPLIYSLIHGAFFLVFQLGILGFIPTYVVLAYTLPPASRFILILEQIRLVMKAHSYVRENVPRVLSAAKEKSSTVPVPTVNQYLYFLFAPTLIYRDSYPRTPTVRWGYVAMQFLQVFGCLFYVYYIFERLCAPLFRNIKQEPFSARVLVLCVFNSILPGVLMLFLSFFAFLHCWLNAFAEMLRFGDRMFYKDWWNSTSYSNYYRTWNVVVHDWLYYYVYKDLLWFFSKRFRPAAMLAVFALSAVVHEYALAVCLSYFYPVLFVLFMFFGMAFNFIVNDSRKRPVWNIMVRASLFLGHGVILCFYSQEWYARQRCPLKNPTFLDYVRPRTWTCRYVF
Summary of the method: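 Enzyme fatty acyl-CoA:cholesterol acyltransferase (ACAT), assayed in vitro at a single drug concentration of 5.2 μg/mL. The value is the mean percent inhibition of enzyme activity.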

SMILES: CCCCCCCCCCCCCCCCN(C)c1ccc(C(=O)OCC(O)CO)cc1 (centres undefined)
serum sterol level, percent of control (Rattus norvegicus [1]): 99%
serum triglyceride, percent of control (Rattus norvegicus [2]): 93%
inhibition [3]: 0%

SMILES: CCCCCCCCCCCCCCCCNc1ccc(C(C#N)O[Si](C)(C)C)cc1 (centres undefined)
serum sterol level, percent of control (Rattus norvegicus [1]): 82%
serum triglyceride, percent of control (Rattus norvegicus [2]): <36%
inhibition [3]: 0%

SMILES: CCCCCCCCCCCCCCCCNc1ccc(CO)cc1.Cl
serum sterol level, percent of control (Rattus norvegicus [1]): 99%
serum triglyceride, percent of control (Rattus norvegicus [2]): 100%

SMILES: CCCCCCCCCCCCCCCCNc1ccc(C#N)cc1
inhibition [3]: 8% and < 30%

SMILES: CCCCCCCCCCCCCCCCN(C(=O)C(F)(F)F)c1ccc(C(=O)C(C(=O)OCC)C(=O)OC(C)(C)C)cc1 (centres undefined)
serum sterol level, percent of control (Rattus norvegicus [1]): 90%
serum triglyceride, percent of control (Rattus norvegicus [2]): <64%
inhibition [3]: < 49%

SMILES: CCCCCCCCCCCCCCCCNc1csc(C(=O)OCC)c1
serum sterol level, percent of control (Rattus norvegicus [1]): 112%
inhibition [3]: < 24%

SMILES: CCCCCCCCCCCCCCCCNc1ccc(C(=O)N2CCCCC2)cc1
serum sterol level, percent of control (Rattus norvegicus [1]): 83%
serum triglyceride, percent of control (Rattus norvegicus [2]): <61%
inhibition [3]: < 55%

SMILES: CCCCCCCCCCCCCCCCNc1ccc(C#N)cc1.Cl
serum sterol level, percent of control (Rattus norvegicus [1]): 100%
serum triglyceride, percent of control (Rattus norvegicus [2]): 88%

SMILES: CCCCCCCCCCCCCCCCNc1ccc(C(=O)O)c(O)c1
serum sterol level, percent of control (Rattus norvegicus [1]): 108%
serum triglyceride, percent of control (Rattus norvegicus [2]): <57%
inhibition [3]: 49%

SMILES: CCCCCCCCCCCCCCCCN(C(C)=O)c1ccc(C(=O)OCC(O)CO)cc1 (centres undefined)
serum sterol level, percent of control (Rattus norvegicus [1]): 106%
serum triglyceride, percent of control (Rattus norvegicus [2]): 110%
inhibition [3]: 0%

SMILES: CCCCCCCCCCCCCCCCNc1ccc(C(C)O)cc1 (centres undefined)
serum sterol level, percent of control (Rattus norvegicus [1]): 93%
serum triglyceride, percent of control (Rattus norvegicus [2]): 93%
inhibition [3]: < 33%

SMILES: CCCCCCCCCCCCCCCCNc1ccc(-c2nn[nH]n2)cc1
serum sterol level, percent of control (Rattus norvegicus [1]): 89%
serum triglyceride, percent of control (Rattus norvegicus [2]): 91%
inhibition [3]: 78%

SMILES: CCCCCCCCCCCCCCCCN(C(C)=O)c1ccc(CO)cc1
serum sterol level, percent of control (Rattus norvegicus [1]): 99%
serum triglyceride, percent of control (Rattus norvegicus [2]): 105%
inhibition [3]: < 22%

SMILES: CCCCCCCCCCCCCCCCNc1ccc(CO)cc1
inhibition [3]: 10% and 16%

SMILES: CCCCCCCCCCCCCCCCNc1ccc(C(=O)OCC2COC(c3ccccc3)O2)cc1 (centres undefined)
serum sterol level, percent of control (Rattus norvegicus [1]): 84%
serum triglyceride, percent of control (Rattus norvegicus [2]): <50%

SMILES: CCCCCCCCCCCCCCCCN(CC)c1ccc(C(=O)O)cc1
inhibition [3]: < 72%

SMILES: CCCCCCCCCCCCCCCCN(C(C)=O)c1ccc(C(=O)OCC(COC(C)=O)OC(C)=O)cc1 (centres undefined)
serum sterol level, percent of control (Rattus norvegicus [1]): 101%
serum triglyceride, percent of control (Rattus norvegicus [2]): 111%
inhibition [3]: 12%

SMILES: CCCCCCCCCCCCCCCCNc1ccc(C(=O)OCC)c(F)c1
serum sterol level, percent of control (Rattus norvegicus [1]): 90%
serum triglyceride, percent of control (Rattus norvegicus [2]): <68%

SMILES: CCCCCCCCCCCCCCCCN(C(=O)C(F)(F)F)c1ccc(C(=O)N2CCCCCC2)cc1
serum sterol level, percent of control (Rattus norvegicus [1]): 95%
serum triglyceride, percent of control (Rattus norvegicus [2]): <66%
inhibition [3]: < 75%

SMILES: CCCCCCCCCCCCCCCCN(C(=O)C(F)(F)F)c1ccc(C(=O)NO)cc1
serum sterol level, percent of control (Rattus norvegicus [1]): 96%
serum triglyceride, percent of control (Rattus norvegicus [2]): 91%
inhibition [3]: 0%

SMILES: CCCCCCCCCCCCCCCCNc1ccc(C(=O)OC)c(C)c1
serum sterol level, percent of control (Rattus norvegicus [1]): 99%
serum triglyceride, percent of control (Rattus norvegicus [2]): <60%
inhibition [3]: 0%

SMILES: CCCCCCCCCCCCCCCCNc1ccc(C(=O)OC)c(F)c1
serum sterol level, percent of control (Rattus norvegicus [1]): 99%
serum triglyceride, percent of control (Rattus norvegicus [2]): 79%
inhibition [3]: < 23%

SMILES: CCCCCCCCCCCCCCCCNc1ccc(C(=O)Oc2ccc(C(=O)OC(C)(C)C)cc2)cc1
serum sterol level, percent of control (Rattus norvegicus [1]): 103%
serum triglyceride, percent of control (Rattus norvegicus [2]): <67%

SMILES: CCCCCCCCCCCCCCCCNc1ncc(C(=O)OCC)cn1
inhibition [3]: 13%

Continued, in another order:

inhibition [3]: < 77%
SMILES: CCCCCCCCCCCCCCCCNc1ccc(C(=O)NS(=O)(=O)c2ccc(C)cc2)cc1

inhibition [3]: 0%
SMILES: CCCCCCCCCCCCCCCCNc1ccc(C(=O)OCC(O)CO)cc1 (centres undefined)

inhibition [3]: 45%
SMILES: CCCCCCCCCCCCCCCCNc1ccc(C(=O)NC(C)C(=O)O)cc1 (centres undefined)
serum sterol level, percent of control (Rattus norvegicus [1]): 102%
serum triglyceride, percent of control (Rattus norvegicus [2]): 132%

inhibition [3]: 27%
SMILES: CCCCCCCCCCCCCCNc1ccc(C(=O)OCC(O)CO)cc1 (centres undefined)
serum sterol level, percent of control (Rattus norvegicus [1]): <80%
serum triglyceride, percent of control (Rattus norvegicus [2]): <47%

inhibition [3]: 2%
SMILES: CCCCCCCCCCCCCCCCNc1ccc(C(=O)OCC(COC(=O)c2ccc(NCCCCCCCCCCCCCCCC)cc2)OC(C)=O)cc1
serum sterol level, percent of control (Rattus norvegicus [1]): 89%
serum triglyceride, percent of control (Rattus norvegicus [2]): <63%

inhibition [3]: < 25%
SMILES: CCCCCCCCCCCCCCCCN(C(=O)C(F)(F)F)c1ccc(C(=O)Nc2ccc(C(=O)OCC)cc2)cc1
serum sterol level, percent of control (Rattus norvegicus [1]): 95%
serum triglyceride, percent of control (Rattus norvegicus [2]): <69%

inhibition [3]: 48%
SMILES: CCCCCCCCCCCCCCCCNc1ccc(C(=O)N(C)C)cc1
serum sterol level, percent of control (Rattus norvegicus [1]): 93%
serum triglyceride, percent of control (Rattus norvegicus [2]): 89%

inhibition [3]: 22%
SMILES: CCCCCCCCCCCCCCCCNc1ccc(C(=O)OCC(COC(C)=O)OC(C)=O)cc1 (centres undefined)
serum sterol level, percent of control (Rattus norvegicus [1]): <66%
serum triglyceride, percent of control (Rattus norvegicus [2]): <40%

inhibition [3]: 5%
SMILES: CCCCCCCCCCCCCCCCNc1ccc(C(=O)OCC)cc1F
serum sterol level, percent of control (Rattus norvegicus [1]): 105%
serum triglyceride, percent of control (Rattus norvegicus [2]): 74%

inhibition [3]: 4%
SMILES: CCCCCCCCCCCCCCCCNc1ccc(C(=O)OCC(COC(=O)CCCCCCCCCCCCCCC)OC(=O)CCCCCCCCCCCCCCC)cc1 (centres undefined)
serum sterol level, percent of control (Rattus norvegicus [1]): <80%
serum triglyceride, percent of control (Rattus norvegicus [2]): 75%

inhibition [3]: 10%
SMILES: CCCCCCCCCCCCCCCCNc1ccc(C(=O)OC/C=C/COC(=O)c2ccc(NCCCCCCCCCCCCCCCC)cc2)cc1
serum sterol level, percent of control (Rattus norvegicus [1]): 91%

inhibition [3]: 6%
SMILES: CCCCCCCCCCCCCCCCNc1cc(C(=O)OC)cc(C(=O)OC)c1
serum sterol level, percent of control (Rattus norvegicus [1]): 108%
serum triglyceride, percent of control (Rattus norvegicus [2]): 86%

inhibition [3]: 14%
SMILES: CCCCCCCCCCCCCCCCN(C(=O)CCCCCCCCCCCCCCC)c1ccc(C(=O)OCC(O)CO)cc1 (centres undefined)
serum sterol level, percent of control (Rattus norvegicus [1]): 99%
serum triglyceride, percent of control (Rattus norvegicus [2]): 72%

inhibition [3]: 9%
SMILES: CCCCCCCCCCCCCCCCNc1ccc(C(=O)OCC(O)COCC)cc1 (centres undefined)
serum sterol level, percent of control (Rattus norvegicus [1]): <68%
serum triglyceride, percent of control (Rattus norvegicus [2]): <47%

inhibition [3]: 34%
SMILES: CCCCCCCCCCCCCCCCNc1ccc(C(O)C(N)=O)cc1 (centres undefined)
serum sterol level, percent of control (Rattus norvegicus [1]): 94%
serum triglyceride, percent of control (Rattus norvegicus [2]): 57%

inhibition [3]: 28%
SMILES: CCCCCCCCCCCCCCCCN(CCCCCCCCCCCCCCCC)c1ccc(CCC(=O)OCC)cc1
serum sterol level, percent of control (Rattus norvegicus [1]): 94%
serum triglyceride, percent of control (Rattus norvegicus [2]): 84%

inhibition [3]: < 22%
SMILES: CCCCCCCCCCCCCCCCNc1ccc(C(=O)Oc2cccnc2)cc1
serum sterol level, percent of control (Rattus norvegicus [1]): 93%
Diet (Rattus norvegicus [2]): 92%

inhibition [3]: 0%
SMILES: CCCCCCCCCCCCCCCCNc1ccc(CCCC(=O)OCC)cc1
serum sterol level, percent of control (Rattus norvegicus [1]): 99%
serum triglyceride, percent of control (Rattus norvegicus [2]): 76%

inhibition [3]: 18%
SMILES: CCCCCCCCCCCCCCCCN(CCCCCCCCCCCCCCCC)c1ccc(CCCC(=O)OCC)cc1
serum sterol level, percent of control (Rattus norvegicus [1]): 103%
serum triglyceride, percent of control (Rattus norvegicus [2]): 90%

inhibition [3]: 0%
SMILES: CCCCCCCCCCCCCCCCNc1ccc(C(=O)OC2CCCCCC2)cc1
serum sterol level, percent of control (Rattus norvegicus [1]): <87%
serum triglyceride, percent of control (Rattus norvegicus [2]): 84%

inhibition [3]: 0%
SMILES: CCCCCCCCCCCCCCCCNc1ccc(C(=O)OCC(O)COC)cc1 (centres undefined)
serum sterol level, percent of control (Rattus norvegicus [1]): <77%
serum triglyceride, percent of control (Rattus norvegicus [2]): <65%

inhibition [3]: 0%
SMILES: CCCCCCCCCCCCCCCCNc1ccc(C(=O)OCC2COC(C)(C)O2)cc1 (centres undefined)
serum sterol level, percent of control (Rattus norvegicus [1]): 86%
serum triglyceride, percent of control (Rattus norvegicus [2]): <68%
